The results in this text go back to ChEMBL document CHEMBL4325842, “Design, synthesis, and biological evaluation of novel aminopyrimidinylisoindolines as AXL kinase inhibitors” (Bioorg Med Chem Lett, 2018).

Usually inhibition stands for the relative decrease from the control value, in per cent. Read a high inhibition as strong suppression. Broadly, the IC50 is the concentration at which inhibition is half-maximal. For orientation: GI50 means the concentration at which growth is held to half of that of the control. A lower GI50 goes with more potent growth inhibition.

Assay [1] addresses Tyrosine-protein kinase Fgr (Homo sapiens) (UniProt P09769). As to the kind of experiment: Inhibition of human FGR at 10 uM using poly[Glu:Tyr] (4:1) as substrate by [gamma-33P]-ATP assay relative to control. In outline: (§1)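 Commercial kinase panel screen at a single concentration of 10 μM. % inhibition was calculated as 100 minus % activity.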
The target of assay [2] is Serine/threonine-protein kinase pim-1 (Homo sapiens) (UniProt P11309). As to the kind of experiment: Inhibition of human PIM1 at 10 uM using KKRNRTLTK as substrate by [gamma-33P]-ATP assay relative to control. In outline: (§2)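 Kinase-panel profiling (50 oncogenic kinases) run by an outside contract service. The test compound was tested at a single concentration of 10 μM. Percent inhibition was calculated as 100 minus % remaining activity.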
Serine/threonine-protein kinase pim-1 (Homo sapiens), sequence (P11309 whole entry, looked up): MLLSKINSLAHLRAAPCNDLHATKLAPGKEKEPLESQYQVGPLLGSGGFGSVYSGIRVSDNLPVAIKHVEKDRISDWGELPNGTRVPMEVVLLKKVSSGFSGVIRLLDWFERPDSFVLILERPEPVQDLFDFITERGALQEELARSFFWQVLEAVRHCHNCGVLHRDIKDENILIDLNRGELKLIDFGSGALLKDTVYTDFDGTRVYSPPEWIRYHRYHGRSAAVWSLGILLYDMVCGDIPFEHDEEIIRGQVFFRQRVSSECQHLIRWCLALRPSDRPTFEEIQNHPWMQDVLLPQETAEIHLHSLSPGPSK

In assay [3] the target is Mitogen-activated protein kinase 8 (Homo sapiens) (UniProt P45983). In words: Inhibition of human JNK1 at 10 uM using ATF2 as substrate by [gamma-33P]-ATP assay relative to control. In outline:
as §1

In assay [4] the target is ALK tyrosine kinase receptor (Homo sapiens) (UniProt Q9UM73). As to the kind of experiment: Inhibition of human ALK at 10 uM using poly[Glu:Tyr] (4:1) as substrate by [gamma-33P]-ATP assay relative to control. In short, it runs like this: as §1
Assay [5] has as its target Hepatocyte growth factor receptor (Homo sapiens) (UniProt P08581). In words: Inhibition of human c-MET at 10 uM using KKKSPGEYVNIEFG as substrate by [gamma-33P]-ATP assay relative to control. In short, it runs like this:
as §2

The target in assay [6] is Proto-oncogene tyrosine-protein kinase receptor Ret (Homo sapiens) (UniProt P07949). In words: Inhibition of human RET at 10 uM using MEK1 (K97R) as substrate by [gamma-33P]-ATP assay relative to control. In outline: as §2
A further assay addresses Focal adhesion kinase 1 (Homo sapiens, UniProt Q05397). As to the kind of experiment: Inhibition of human FAK at 10 uM using poly[Glu:Tyr] (4:1) as substrate by [gamma-33P]-ATP assay relative to control. In short, it runs like this:
as §1

Assay [7] concerns the target Activated CDC42 kinase 1 (Homo sapiens) (UniProt Q07912). In words: Inhibition of human ACK1 at 10 uM using EAIYAAPFAKKK as substrate by [gamma-33P]-ATP assay relative to control. In outline: as §1
Assay [8] concerns the target High affinity nerve growth factor receptor (Homo sapiens) (UniProt P04629). In words: Inhibition of human TRKA at 10 uM using poly[Glu:Tyr] (4:1) as substrate by [gamma-33P]-ATP assay relative to control. In outline:
as §2

Assay [9] addresses Vascular endothelial growth factor receptor 1 (Homo sapiens) (UniProt P17948). In words: Inhibition of human FLT1 at 10 uM using poly[Glu:Tyr] (4:1) as substrate by [gamma-33P]-ATP assay relative to control. In short, it runs like this:
as §1

Assay [10] deals with T1, Tyrosine-protein kinase receptor UFO (Homo sapiens, UniProt P30530).
T1 sequence (P30530 whole entry): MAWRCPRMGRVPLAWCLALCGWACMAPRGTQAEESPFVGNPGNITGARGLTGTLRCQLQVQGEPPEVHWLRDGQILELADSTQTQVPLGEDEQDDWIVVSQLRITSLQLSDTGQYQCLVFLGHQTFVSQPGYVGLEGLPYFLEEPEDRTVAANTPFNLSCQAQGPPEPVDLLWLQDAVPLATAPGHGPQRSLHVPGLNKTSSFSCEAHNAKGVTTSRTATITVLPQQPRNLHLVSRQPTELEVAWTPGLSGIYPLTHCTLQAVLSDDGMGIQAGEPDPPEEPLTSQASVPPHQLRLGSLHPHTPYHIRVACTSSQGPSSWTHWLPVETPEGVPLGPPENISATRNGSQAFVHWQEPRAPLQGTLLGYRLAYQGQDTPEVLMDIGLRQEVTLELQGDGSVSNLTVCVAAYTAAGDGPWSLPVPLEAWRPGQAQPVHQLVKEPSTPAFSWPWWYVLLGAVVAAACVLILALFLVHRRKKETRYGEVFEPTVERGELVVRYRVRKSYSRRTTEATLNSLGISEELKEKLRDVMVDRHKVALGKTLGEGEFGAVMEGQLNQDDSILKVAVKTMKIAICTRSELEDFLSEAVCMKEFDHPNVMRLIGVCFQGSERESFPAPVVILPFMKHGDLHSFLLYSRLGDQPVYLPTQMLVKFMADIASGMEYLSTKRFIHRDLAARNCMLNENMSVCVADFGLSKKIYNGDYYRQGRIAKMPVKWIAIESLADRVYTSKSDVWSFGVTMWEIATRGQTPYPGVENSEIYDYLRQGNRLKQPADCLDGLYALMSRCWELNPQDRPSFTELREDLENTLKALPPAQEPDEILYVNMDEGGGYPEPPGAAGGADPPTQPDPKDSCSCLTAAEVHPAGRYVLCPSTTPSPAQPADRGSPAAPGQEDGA
As to the kind of experiment: Inhibition of N-terminal His-tagged recombinant human AXL (473 to end amino acids) expressed by baculovirus in Sf9 cells using axltide substrate and ATP by ADP-Glo luminescence assay. A general note: ADP-Glo first removes unused ATP, then detects ADP through luciferase.

A further assay relates to A-375. In words: Antiproliferative activity against human A375 cells after 2 days by spectrophotometric analysis. It counts as functional. Particulars: A-375, 48 h.
The target of assay [11] is Angiopoietin-1 receptor (Homo sapiens) (UniProt Q02763). As to the kind of experiment: Inhibition of human TIE2 at 10 uM using poly[Glu:Tyr] (4:1) as substrate by [gamma-33P]-ATP assay relative to control. In short, it runs like this:
as §2

The next assay relates to HCC78. In words: Antiproliferative activity against human HCC78 cells after 2 days by spectrophotometric analysis. It counts as functional. Particulars: HCC78, 48 h.
Assay [12] deals with Serine/threonine-protein kinase PAK 4 (Homo sapiens) (UniProt O96013). In words: Inhibition of human PAK4 at 10 uM using RRRLSFAEPG as substrate by [gamma-33P]-ATP assay relative to control. In outline:
as §2

The target of assay [13] is Muscle, skeletal receptor tyrosine-protein kinase (Homo sapiens) (UniProt O15146). In words: Inhibition of human MUSK at 10 uM using MBP as substrate by [gamma-33P]-ATP assay relative to control. In short, it runs like this:
as §1

Assay [14] has as its target Tyrosine-protein kinase Lyn (Homo sapiens) (UniProt P07948). As to the kind of experiment: Inhibition of human LYN at 10 uM using poly[Glu:Tyr] (4:1) as substrate by [gamma-33P]-ATP assay relative to control. In short, it runs like this:
as §1

Assay [15] addresses Vascular endothelial growth factor receptor 2 (Homo sapiens) (UniProt P35968). In words: Inhibition of human KDR at 10 uM using poly[Glu:Tyr] (4:1) as substrate by [gamma-33P]-ATP assay relative to control. In outline:
as §1

Vascular endothelial growth factor receptor 1 (Homo sapiens), sequence (P17948 whole entry): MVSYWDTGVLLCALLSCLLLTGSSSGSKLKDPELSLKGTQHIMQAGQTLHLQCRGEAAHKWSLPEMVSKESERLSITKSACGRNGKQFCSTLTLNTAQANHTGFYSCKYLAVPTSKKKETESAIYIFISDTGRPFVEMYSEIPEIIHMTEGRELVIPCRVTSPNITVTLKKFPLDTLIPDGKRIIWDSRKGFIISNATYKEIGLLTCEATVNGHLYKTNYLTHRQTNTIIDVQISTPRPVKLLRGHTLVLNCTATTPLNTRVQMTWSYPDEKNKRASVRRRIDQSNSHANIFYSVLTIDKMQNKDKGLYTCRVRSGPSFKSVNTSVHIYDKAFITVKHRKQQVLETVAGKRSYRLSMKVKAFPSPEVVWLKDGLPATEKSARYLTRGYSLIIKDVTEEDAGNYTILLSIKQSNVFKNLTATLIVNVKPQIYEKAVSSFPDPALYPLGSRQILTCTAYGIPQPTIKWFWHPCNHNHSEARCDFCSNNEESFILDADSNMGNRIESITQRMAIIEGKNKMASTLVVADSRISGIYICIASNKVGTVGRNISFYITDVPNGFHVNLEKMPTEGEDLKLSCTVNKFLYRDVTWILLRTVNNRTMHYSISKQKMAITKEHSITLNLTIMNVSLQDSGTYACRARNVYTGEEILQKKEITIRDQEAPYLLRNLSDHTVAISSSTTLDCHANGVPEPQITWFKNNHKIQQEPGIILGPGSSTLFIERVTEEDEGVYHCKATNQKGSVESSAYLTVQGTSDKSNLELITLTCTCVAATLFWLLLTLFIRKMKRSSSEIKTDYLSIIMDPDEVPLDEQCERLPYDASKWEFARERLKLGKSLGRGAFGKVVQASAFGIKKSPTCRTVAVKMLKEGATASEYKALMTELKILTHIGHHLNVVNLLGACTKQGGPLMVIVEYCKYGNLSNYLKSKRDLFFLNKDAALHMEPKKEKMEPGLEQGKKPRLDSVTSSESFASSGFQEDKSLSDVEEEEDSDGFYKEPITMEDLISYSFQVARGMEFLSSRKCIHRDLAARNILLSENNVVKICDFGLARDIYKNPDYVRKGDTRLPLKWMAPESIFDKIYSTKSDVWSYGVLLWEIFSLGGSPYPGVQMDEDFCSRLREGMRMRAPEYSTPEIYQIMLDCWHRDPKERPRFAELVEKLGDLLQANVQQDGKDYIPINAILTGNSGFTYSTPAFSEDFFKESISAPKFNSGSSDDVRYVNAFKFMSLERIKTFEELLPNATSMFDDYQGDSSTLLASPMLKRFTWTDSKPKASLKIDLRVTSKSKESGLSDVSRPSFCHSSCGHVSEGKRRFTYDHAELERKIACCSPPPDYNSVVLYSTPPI
Focal adhesion kinase 1, sequence (Q05397 2-1052 limits assumed): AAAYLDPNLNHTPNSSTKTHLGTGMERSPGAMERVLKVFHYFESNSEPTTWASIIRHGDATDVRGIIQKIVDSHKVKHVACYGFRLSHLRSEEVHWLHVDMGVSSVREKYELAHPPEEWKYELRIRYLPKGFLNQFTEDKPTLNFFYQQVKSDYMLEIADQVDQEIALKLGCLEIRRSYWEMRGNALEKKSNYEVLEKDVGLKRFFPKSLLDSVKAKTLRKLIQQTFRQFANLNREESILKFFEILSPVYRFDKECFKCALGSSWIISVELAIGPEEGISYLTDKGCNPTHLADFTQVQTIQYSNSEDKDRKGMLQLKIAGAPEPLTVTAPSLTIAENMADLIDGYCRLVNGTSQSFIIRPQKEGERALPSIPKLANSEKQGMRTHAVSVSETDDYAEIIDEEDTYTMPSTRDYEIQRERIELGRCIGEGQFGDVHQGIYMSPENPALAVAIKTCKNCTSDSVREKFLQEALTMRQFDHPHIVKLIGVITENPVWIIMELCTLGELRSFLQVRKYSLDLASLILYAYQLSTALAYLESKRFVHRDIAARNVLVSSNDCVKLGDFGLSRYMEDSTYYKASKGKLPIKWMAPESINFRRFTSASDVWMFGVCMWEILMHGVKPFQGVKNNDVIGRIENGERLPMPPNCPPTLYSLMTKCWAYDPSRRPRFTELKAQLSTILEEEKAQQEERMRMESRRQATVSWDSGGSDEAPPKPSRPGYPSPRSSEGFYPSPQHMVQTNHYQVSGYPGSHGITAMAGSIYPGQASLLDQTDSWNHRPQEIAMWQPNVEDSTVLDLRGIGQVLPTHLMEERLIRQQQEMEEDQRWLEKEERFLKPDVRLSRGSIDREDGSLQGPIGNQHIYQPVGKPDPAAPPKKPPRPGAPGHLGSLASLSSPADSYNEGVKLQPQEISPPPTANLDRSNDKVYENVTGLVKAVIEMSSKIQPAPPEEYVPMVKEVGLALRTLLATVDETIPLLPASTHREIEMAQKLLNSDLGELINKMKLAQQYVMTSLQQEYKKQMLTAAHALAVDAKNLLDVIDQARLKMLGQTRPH
Serine/threonine-protein kinase PAK 4 (Homo sapiens), sequence (O96013 whole entry, looked up): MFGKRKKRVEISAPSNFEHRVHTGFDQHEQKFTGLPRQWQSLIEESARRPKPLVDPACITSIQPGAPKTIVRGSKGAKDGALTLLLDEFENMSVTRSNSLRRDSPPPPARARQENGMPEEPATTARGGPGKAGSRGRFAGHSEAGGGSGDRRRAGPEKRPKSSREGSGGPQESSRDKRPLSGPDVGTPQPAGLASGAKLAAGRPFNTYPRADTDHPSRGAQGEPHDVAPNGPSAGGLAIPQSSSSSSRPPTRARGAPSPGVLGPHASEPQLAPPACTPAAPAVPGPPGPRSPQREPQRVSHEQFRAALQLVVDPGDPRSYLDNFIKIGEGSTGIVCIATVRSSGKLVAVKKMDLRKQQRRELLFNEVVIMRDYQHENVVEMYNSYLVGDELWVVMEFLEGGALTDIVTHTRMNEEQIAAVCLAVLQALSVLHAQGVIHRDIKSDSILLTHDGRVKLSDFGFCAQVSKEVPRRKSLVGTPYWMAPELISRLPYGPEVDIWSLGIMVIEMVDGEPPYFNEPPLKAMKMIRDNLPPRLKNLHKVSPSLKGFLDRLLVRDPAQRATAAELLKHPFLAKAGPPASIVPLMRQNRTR
Activated CDC42 kinase 1 (Homo sapiens), sequence (Q07912 whole entry, looked up): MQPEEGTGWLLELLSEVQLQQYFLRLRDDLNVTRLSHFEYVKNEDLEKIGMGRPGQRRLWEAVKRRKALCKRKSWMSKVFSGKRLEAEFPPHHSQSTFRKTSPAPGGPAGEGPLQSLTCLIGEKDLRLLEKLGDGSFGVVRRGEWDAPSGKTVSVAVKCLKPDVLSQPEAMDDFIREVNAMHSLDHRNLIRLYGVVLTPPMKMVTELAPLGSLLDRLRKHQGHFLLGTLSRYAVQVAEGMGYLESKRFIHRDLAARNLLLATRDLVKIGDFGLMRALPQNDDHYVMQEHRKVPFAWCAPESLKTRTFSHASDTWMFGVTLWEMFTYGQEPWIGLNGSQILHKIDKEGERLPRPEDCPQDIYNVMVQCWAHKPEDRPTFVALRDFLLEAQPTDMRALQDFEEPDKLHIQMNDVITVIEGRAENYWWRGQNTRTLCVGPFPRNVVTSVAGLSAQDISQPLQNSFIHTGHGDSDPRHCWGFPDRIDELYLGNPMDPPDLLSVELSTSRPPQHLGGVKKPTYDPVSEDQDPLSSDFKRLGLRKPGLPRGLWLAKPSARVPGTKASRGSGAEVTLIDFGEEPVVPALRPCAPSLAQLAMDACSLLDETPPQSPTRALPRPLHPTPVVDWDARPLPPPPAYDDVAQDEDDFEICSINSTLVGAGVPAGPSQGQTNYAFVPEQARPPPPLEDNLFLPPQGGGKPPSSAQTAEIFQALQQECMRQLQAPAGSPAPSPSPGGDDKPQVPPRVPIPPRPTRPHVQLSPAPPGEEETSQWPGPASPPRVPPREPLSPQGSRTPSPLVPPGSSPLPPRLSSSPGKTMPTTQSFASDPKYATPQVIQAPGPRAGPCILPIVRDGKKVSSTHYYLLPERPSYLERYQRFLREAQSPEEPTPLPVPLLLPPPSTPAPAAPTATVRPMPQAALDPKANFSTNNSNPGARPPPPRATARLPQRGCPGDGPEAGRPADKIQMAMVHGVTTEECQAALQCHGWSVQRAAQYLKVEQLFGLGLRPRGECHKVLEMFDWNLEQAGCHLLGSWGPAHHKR
Mitogen-activated protein kinase 8 (Homo sapiens), sequence (P45983 whole entry): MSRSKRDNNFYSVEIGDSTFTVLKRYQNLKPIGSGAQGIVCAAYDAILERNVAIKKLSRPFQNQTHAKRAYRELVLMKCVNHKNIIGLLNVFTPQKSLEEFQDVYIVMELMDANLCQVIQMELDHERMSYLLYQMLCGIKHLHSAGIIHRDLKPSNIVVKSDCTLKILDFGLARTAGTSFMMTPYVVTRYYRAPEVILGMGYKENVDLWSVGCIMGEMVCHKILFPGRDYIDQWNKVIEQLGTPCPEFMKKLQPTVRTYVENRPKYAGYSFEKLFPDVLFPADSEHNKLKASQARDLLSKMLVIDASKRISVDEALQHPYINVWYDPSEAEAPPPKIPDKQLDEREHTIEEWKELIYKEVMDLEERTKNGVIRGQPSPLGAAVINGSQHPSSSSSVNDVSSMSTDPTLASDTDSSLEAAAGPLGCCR

With `CC(=O)N1CCN(c2ccc(Nc3ncc(C(F)(F)F)c(N4Cc5cccc(N(C)S(C)(=O)=O)c5C4)n3)cc2)CC1`, the inhibition is 80.6% in [1]; 9.8% in assay [2]; 45.1% in [3]; 71.3% in assay [4]; 17.9% in assay [5]; 85.2% in assay [6]. Also, the inhibition on Focal adhesion kinase 1 was found to be 96.4%; in assay [7] it was 91.1%; in assay [8], 92.2%; in [9], 49%; in assay [11], 65.4%; in assay [12], 16.2%. The inhibition in [13] is 66.6%; in assay [14], 69.1%; in [15] it was 55.8%. In addition, in assay [10], the half-maximal inhibitory concentration (IC50) was below 0.5 nM. Besides, the GI50 with A-375 was 1000 nM; in the assay on HCC78, 5200 nM.
